Reference: ChEMBL document CHEMBL1123551, “3-Pyrroline N-oxide bis(carbamate) tumor inhibitors as analogues of indicine N-oxide” (J Med Chem, 1987)

Columns and labels:
P388 [1] = assay: In vivo antileukemic activity against P388 lymphocytic leukemia at a dose of 50 mg/kg administered intraperitoneally expressed as log of the number of tumor cells (cell kill); format: ADME, organism-based; design: dose 50 mg/kg, route intraperitoneal; details: mouse, ip
Summary of the method: (§1)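 P388 tumor inoculated ip. Drug solution in distilled water injected ip as five daily doses, starting 24 h after inoculation; some compounds were given as suspensions made fresh daily and used immediately.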

P388 [2] = assay: In vivo antileukemic activity against P388 lymphocytic leukemia at a dose of 12.5 mg/kg administered intraperitoneally expressed as ratio of survival of treated compared to untreated control animals; format: functional, Mus musculus; details: route intraperitoneal
Summary of the method: (§2)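 Drug given ip as a solution in distilled water. Five daily doses, starting 24 h after ip tumor inoculation. % T/C is the survival of treated animals divided by that of untreated controls, expressed as a percent. Log cell kill (KE) is the log of tumor cell number at the end of treatment relative to the start. Weight change of treated animals is recorded relative to controls.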

P388 [3] = assay: In vivo antileukemic activity against P388 lymphocytic leukemia at a dose of 100 mg/kg administered intraperitoneally expressed as ratio of survival of treated compared to untreated control animals; format: functional, Mus musculus; details: route intraperitoneal; summary of the method: as §2
P388 [4] = assay: In vivo antileukemic activity against P388 lymphocytic leukemia at a dose of 25 mg/kg administered intraperitoneally expressed as weight change of treated to control animals; format: functional, Mus musculus; details: route intraperitoneal
Summary of the method: (§3)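 P388 leukemia inoculated ip. Test drug in distilled water given ip once daily for 5 days, beginning 24 h post-inoculation; some compounds were dosed as suspensions prepared fresh daily and used immediately. Read-out is body weight change of treated animals relative to untreated controls.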

P388 [5] = assay: In vivo antileukemic activity against P388 lymphocytic leukemia at a dose of 100 mg/kg administered intraperitoneally expressed as weight change of treated to control animals; format: functional, Mus musculus; details: route intraperitoneal; summary of the method: as §3
P388 [6] = assay: In vivo antileukemic activity against P388 lymphocytic leukemia at a dose of 12.5 mg/kg administered intraperitoneally expressed as weight change of treated to control animals; format: functional, Mus musculus; details: route intraperitoneal; summary of the method: as §3
P388 [7] = assay: In vivo antileukemic activity against P388 lymphocytic leukemia at a dose of 50 mg/kg administered intraperitoneally expressed as ratio of survival of treated compared to untreated control animals; format: functional, Mus musculus; details: route intraperitoneal; summary of the method: as §2
P388 [8] = assay: In vivo antileukemic activity against P388 lymphocytic leukemia at a dose of 12.5 mg/kg administered intraperitoneally expressed as log of the number of tumor cells (cell kill); format: ADME, organism-based; design: dose 12.5 mg/kg, route intraperitoneal; details: mouse, ip; summary of the method: as §1
P388 [9] = assay: In vivo antileukemic activity against P388 lymphocytic leukemia at a dose of 25 mg/kg administered intraperitoneally expressed as ratio of survival of treated compared to untreated control animals; format: functional, Mus musculus; details: route intraperitoneal; summary of the method: as §2
P388 [10] = assay: In vivo antileukemic activity against P388 lymphocytic leukemia at a dose of 50 mg/kg administered intraperitoneally expressed as weight change of treated to control animals; format: functional, Mus musculus; details: route intraperitoneal; summary of the method: as §3
P388 [11] = assay: In vivo antileukemic activity against P388 lymphocytic leukemia at a dose of 100 mg/kg administered intraperitoneally expressed as log of the number of tumor cells (cell kill); format: ADME, organism-based; design: dose 100 mg/kg, route intraperitoneal; details: mouse, ip; summary of the method: as §1
P388 [12] = assay: In vivo antileukemic activity against P388 lymphocytic leukemia at a dose of 25 mg/kg administered intraperitoneally expressed as log of the number of tumor cells (cell kill); format: ADME, organism-based; design: dose 25 mg/kg, route intraperitoneal; details: mouse, ip; summary of the method: as §1
P388 [13] = assay: In vivo antileukemic activity against P388 lymphocytic leukemia at a dose of 3.75 mg/kg administered intraperitoneally expressed as ratio of survival of treated compared to untreated control animals; format: functional, Mus musculus; details: route intraperitoneal; summary of the method: as §2
P388 [14] = assay: In vivo antileukemic activity against P388 lymphocytic leukemia at a dose of 30 mg/kg administered intraperitoneally expressed as ratio of survival of treated compared to untreated control animals; format: functional, Mus musculus; details: route intraperitoneal; summary of the method: as §2
P388 [15] = assay: In vivo antileukemic activity against P388 lymphocytic leukemia at a dose of 3.75 mg/kg administered intraperitoneally expressed as log of the number of tumor cells (cell kill); format: ADME, organism-based; design: dose 3.75 mg/kg, route intraperitoneal; details: mouse, ip; summary of the method: as §1
P388 [16] = assay: In vivo antileukemic activity against P388 lymphocytic leukemia at a dose of 7.5 mg/kg administered intraperitoneally expressed as weight change of treated to control animals; format: functional, Mus musculus; details: route intraperitoneal; summary of the method: as §3
P388 [17] = assay: In vivo antileukemic activity against P388 lymphocytic leukemia at a dose of 30 mg/kg administered intraperitoneally expressed as log of the number of tumor cells (cell kill); format: ADME, organism-based; design: dose 30 mg/kg, route intraperitoneal; details: mouse, ip; summary of the method: as §1
P388 [18] = assay: In vivo antileukemic activity against P388 lymphocytic leukemia at a dose of 15 mg/kg administered intraperitoneally expressed as ratio of survival of treated compared to untreated control animals; format: functional, Mus musculus; details: route intraperitoneal; summary of the method: as §2
P388 [19] = assay: In vivo antileukemic activity against P388 lymphocytic leukemia at a dose of 30 mg/kg administered intraperitoneally expressed as weight change of treated to control animals; format: functional, Mus musculus; details: route intraperitoneal; summary of the method: as §3
P388 [20] = assay: In vivo antileukemic activity against P388 lymphocytic leukemia at a dose of 15 mg/kg administered intraperitoneally expressed as log of the number of tumor cells (cell kill); format: ADME, organism-based; design: dose 15 mg/kg, route intraperitoneal; details: mouse, ip; summary of the method: as §1
P388 [21] = assay: In vivo antileukemic activity against P388 lymphocytic leukemia at a dose of 7.5 mg/kg administered intraperitoneally expressed as ratio of survival of treated compared to untreated control animals; format: functional, Mus musculus; details: route intraperitoneal; summary of the method: as §2
P388 [22] = assay: In vivo antileukemic activity against P388 lymphocytic leukemia at a dose of 3.75 mg/kg administered intraperitoneally expressed as weight change of treated to control animals; format: functional, Mus musculus; details: route intraperitoneal; summary of the method: as §3
P388 [23] = assay: In vivo antileukemic activity against P388 lymphocytic leukemia at a dose of 7.5 mg/kg administered intraperitoneally expressed as log of the number of tumor cells (cell kill); format: ADME, organism-based; design: dose 7.5 mg/kg, route intraperitoneal; details: mouse, ip; summary of the method: as §1
P388 [24] = assay: In vivo antileukemic activity against P388 lymphocytic leukemia at a dose of 15 mg/kg administered intraperitoneally expressed as weight change of treated to control animals; format: functional, Mus musculus; details: route intraperitoneal; summary of the method: as §3
P388 [25] = assay: In vivo antileukemic activity against P388 lymphocytic leukemia at a dose of 200 mg/kg administered intraperitoneally expressed as weight change of treated to control animals; format: functional, Mus musculus; details: route intraperitoneal; summary of the method: as §3
P388 [26] = assay: In vivo antileukemic activity against P388 lymphocytic leukemia at a dose of 400 mg/kg administered intraperitoneally expressed as weight change of treated to control animals; format: functional, Mus musculus; details: route intraperitoneal; summary of the method: as §3
P388 [27] = assay: In vivo antileukemic activity against P388 lymphocytic leukemia at a dose of 400 mg/kg administered intraperitoneally expressed as log of the number of tumor cells (cell kill); format: ADME, organism-based; design: dose 400 mg/kg, route intraperitoneal; details: mouse, ip; summary of the method: as §1
P388 [28] = assay: In vivo antileukemic activity against P388 lymphocytic leukemia at a dose of 200 mg/kg administered intraperitoneally expressed as log of the number of tumor cells (cell kill); format: ADME, organism-based; design: dose 200 mg/kg, route intraperitoneal; details: mouse, ip; summary of the method: as §1
P388 [29] = assay: In vivo antileukemic activity against P388 lymphocytic leukemia at a dose of 200 mg/kg administered intraperitoneally expressed as ratio of survival of treated compared to untreated control animals; format: functional, Mus musculus; details: route intraperitoneal; summary of the method: as §2
P388 [30] = assay: In vivo antileukemic activity against P388 lymphocytic leukemia at a dose of 400 mg/kg administered intraperitoneally expressed as ratio of survival of treated compared to untreated control animals; format: functional, Mus musculus; details: route intraperitoneal; summary of the method: as §2
P388 [31] = assay: In vivo antileukemic activity against P388 lymphocytic leukemia at a dose of 240 mg/kg administered intraperitoneally expressed as ratio of survival of treated compared to untreated control animals; format: functional, Mus musculus; details: route intraperitoneal; summary of the method: as §2
P388 [32] = assay: In vivo antileukemic activity against P388 lymphocytic leukemia at a dose of 240 mg/kg administered intraperitoneally expressed as weight change of treated to control animals; format: functional, Mus musculus; details: route intraperitoneal; summary of the method: as §3
P388 [33] = assay: In vivo antileukemic activity against P388 lymphocytic leukemia at a dose of 240 mg/kg administered intraperitoneally expressed as log of the number of tumor cells (cell kill); format: ADME, organism-based; design: dose 240 mg/kg, route intraperitoneal; details: mouse, ip; summary of the method: as §1

CC(C)NC(=O)OCC1=C(COC(=O)NC(C)C)C(C)(C)[N+](C)([O-])C1c1ccccc1 (centres undefined)
KE (P388 [1]): -1.53 | T/C (P388 [2]): 108% | T/C (P388 [3]): 107% | Weight change (P388 [4]): 0.1 g | Weight change (P388 [5]): 0.7 g | Weight change (P388 [6]): 2.1 g | T/C (P388 [7]): 107% | KE (P388 [8]): -1.54 | T/C (P388 [9]): 100% | Weight change (P388 [10]): 0.9 g | KE (P388 [11]): -1.53 | KE (P388 [12]): -1.64

CC(C)NC(=O)OCC1=C(COC(=O)NC(C)C)C(c2ccccc2)N(C)C1 (centres undefined)
KE (P388 [1]): 0.53 | T/C (P388 [2]): 121% | T/C (P388 [3]): 225% | Weight change (P388 [4]): -0.9 g | Weight change (P388 [5]): -2.2 g | Weight change (P388 [6]): 0 g | T/C (P388 [7]): 145% | KE (P388 [8]): 0.84 | T/C (P388 [9]): 136% | Weight change (P388 [10]): -2 g | KE (P388 [11]): 5.18 | KE (P388 [12]): 0

CC(C)NC(=O)OCc1cn(C)c(-c2ccccc2)c1COC(=O)NC(C)C
T/C (P388 [13]): 129% | T/C (P388 [14]): 171% | KE (P388 [15]): -0.7 | Weight change (P388 [16]): -1.9 g | KE (P388 [17]): 1.99 | T/C (P388 [18]): 181% | Weight change (P388 [19]): -3.4 g | KE (P388 [20]): 2.63 | T/C (P388 [21]): 145% | Weight change (P388 [22]): -0.5 g | KE (P388 [23]): 0.32 | Weight change (P388 [24]): -3.2 g

CNC(=O)OCC1=CC[N+](C)([O-])C1COC(=O)NC (centres undefined)
KE (P388 [1]): 0.62 | Weight change (P388 [25]): -2.4 g | T/C (P388 [2]): 142% | T/C (P388 [3]): 159% | Weight change (P388 [26]): -5.7 g | Weight change (P388 [4]): -1.2 g | KE (P388 [27]): 0.34 | Weight change (P388 [5]): -2.1 g | Weight change (P388 [6]): -3.8 g | T/C (P388 [7]): 145% | KE (P388 [28]): 1 | KE (P388 [8]): 0.39 | T/C (P388 [29]): 150% | T/C (P388 [9]): 122% | Weight change (P388 [10]): -1.5 g | T/C (P388 [30]): 143% | KE (P388 [11]): 1.7 | KE (P388 [12]): -1.23

C[N+]1([O-])CC=CC1
T/C (P388 [31]): 108% | Weight change (P388 [32]): -0.2 g | KE (P388 [33]): -0.12

CC(C)NC(=O)OCC1=C(COC(=O)NC(C)C)C(c2ccccc2)[N+](C)([O-])C1 (centres undefined)
KE (P388 [1]): -1.16 | T/C (P388 [2]): 115% | T/C (P388 [3]): 134% | Weight change (P388 [4]): -0.1 g | Weight change (P388 [5]): -1.5 g | Weight change (P388 [6]): 1.6 g | T/C (P388 [7]): 116% | KE (P388 [8]): -1.21 | T/C (P388 [9]): 109% | Weight change (P388 [10]): -0.6 g | KE (P388 [11]): -0.11 | KE (P388 [12]): -1.5
